Data: ChEMBL document CHEMBL1629475, “Synthesis of new chalcone derivatives containing a rhodanine-3-acetic acid moiety with potential anti-bacterial activity” (2010)
Calls of active or inactive are those of the source. The rule behind the calls is not given here.

Experiments:
[1] = test system: Staphylococcus aureus; experiment: Antibacterial activity against Staphylococcus aureus RN 4220 at 64 ug/ml; assay type: functional, organism-based
[2] = test system: Staphylococcus aureus; experiment: Antibacterial activity against Staphylococcus aureus KCTC 503 at 64 ug/ml; assay type: functional, organism-based
[3] = test system: Staphylococcus aureus; experiment: Antibacterial activity against Staphylococcus aureus KCTC 209 at 64 ug/ml; assay type: functional, organism-based
[4] = test system: Streptococcus mutans; experiment: Antibacterial activity against Streptococcus mutans KCTC 3065 at 64 ug/ml; assay type: functional, organism-based
[5] = test system: Streptococcus mutans; experiment: Antibacterial activity against Streptococcus mutans KCTC 3289 at 64 ug/ml; assay type: functional, organism-based
[6] = test system: Staphylococcus aureus; experiment: Antibacterial activity against Staphylococcus aureus RN 4220 after 20 hrs by twofold serial dilution technique; assay type: functional; conditions: RN 4220, 20 h
Method in brief: (§1)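 Inoculum was 10⁵ CFU/mL. MIC was read after 20 h at 37 °C. The MRSA and QRSA strains were multidrug-resistant clinical isolates. Oxacillin and norfloxacin served as positive controls.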

[7] = test system: Staphylococcus aureus; experiment: Antibacterial activity against Staphylococcus aureus KCTC 503 after 20 hrs by twofold serial dilution technique; assay type: functional; conditions: KCTC 503, 20 h; method in brief: as §1
[8] = test system: Staphylococcus aureus; experiment: Antibacterial activity against Staphylococcus aureus KCTC 209 after 20 hrs by twofold serial dilution technique; assay type: functional; conditions: KCTC 209, 20 h; method in brief: as §1
[9] = test system: Streptococcus mutans; experiment: Antibacterial activity against Streptococcus mutans KCTC 3065 after 20 hrs by twofold serial dilution technique; assay type: functional; conditions: KCTC 3065, 20 h
Method in brief: (§2)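 Inoculum was 10⁵ CFU/mL, and MIC was read after incubation at 37 °C for 20 h. Oxacillin and norfloxacin were the positive controls.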

[10] = test system: Streptococcus mutans; experiment: Antibacterial activity against Streptococcus mutans KCTC 3289 after 20 hrs by twofold serial dilution technique; assay type: functional; conditions: KCTC 3289, 20 h; method in brief: as §2
[11] = test system: Escherichia coli; experiment: Antibacterial activity against Escherichia coli 1924 after 20 hrs by twofold serial dilution technique; assay type: functional; conditions: Escherichia coli, 1924, 20 h; method in brief: as §1
[12] = test system: Escherichia coli; experiment: Antibacterial activity against Escherichia coli 1356 after 20 hrs by twofold serial dilution technique; assay type: functional; conditions: Escherichia coli, 1356, 20 h; method in brief: as §1
[13] = test system: Escherichia coli; experiment: Antibacterial activity against Escherichia coli 1356 at 64 ug/ml; assay type: functional, organism-based
[14] = test system: Escherichia coli; experiment: Antibacterial activity against Escherichia coli 1924 at 64 ug/ml; assay type: functional, organism-based

| SMILES | Activity [1] | Activity [2] | Activity [3] | Activity [4] | Activity [5] | MIC [6] [µg/mL] | MIC [7] [µg/mL] | MIC [8] [µg/mL] | MIC [9] [µg/mL] | MIC [10] [µg/mL] | MIC [11] [µg/mL] | MIC [12] [µg/mL] | Activity [13] | Activity [14] |
| --- | --- | --- | --- | --- | --- | --- | --- | --- | --- | --- | --- | --- | --- | --- |
| O=C(O)CN1C(=O)/C(=C\c2ccc(/C=C/C(=O)c3ccccc3Cl)cc2)SC1=S | inactive | inactive | inactive | inactive | inactive | > 64 | > 64 | > 64 | > 64 | > 64 | > 64 | > 64 | inactive | inactive |
| O=C(O)CN1C(=O)/C(=C\c2ccc(/C=C/C(=O)c3ccccc3Br)cc2)SC1=S | inactive | inactive | inactive | inactive | inactive | > 64 | > 64 | > 64 | > 64 | > 64 | > 64 | > 64 | inactive | inactive |
| O=C(O)CN1C(=O)/C(=C\c2ccc(/C=C/C(=O)c3ccccc3F)cc2)SC1=S | inactive | inactive | inactive | inactive | inactive | > 64 | > 64 | > 64 | > 64 | > 64 | > 64 | > 64 | inactive | inactive |
| O=C(O)CN1C(=O)CSC1=S [RHODANINE-3-ACETIC ACID] | inactive | inactive | inactive | inactive | inactive | > 64 | > 64 | > 64 | > 64 | > 64 | > 64 | > 64 | inactive | inactive |
